RGS4 inh: human RGS4 inhibition; B-score at 10 µM; AID 463165; HEK293 M3R/RGS4 inducible, Fluo-4 calcium flux; hits give high values; triggered by carbachol at its EC20; 310,000 compounds, 0.45% hits;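 active means B-score, a plate-corrected calcium signal, over three deviations above library mean, with baseline fluorescence within five deviations of library mean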;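 further: RGS4 expression induced by doxycycline in cells with stable M3 receptor; B-score is computed from the integrated fluorescence ratio over baseline after carbachol; higher B-score means a larger calcium signal and so more RGS4 inhibition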
Target sequence (P49798 whole entry, looked up): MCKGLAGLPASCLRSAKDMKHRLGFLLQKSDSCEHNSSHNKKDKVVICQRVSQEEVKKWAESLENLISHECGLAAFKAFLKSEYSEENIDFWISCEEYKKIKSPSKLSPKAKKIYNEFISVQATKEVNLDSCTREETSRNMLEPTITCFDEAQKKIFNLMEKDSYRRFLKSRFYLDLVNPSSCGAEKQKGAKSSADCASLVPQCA
MrgX1 agonist: agonists of human MrgX1 receptor. B-score at 10 µM. Q96LB2. AID 588627. MrgX1-HEK293 cells, Fluo-4 calcium fluorescence, agonist mode; hits give high values. 310,000 compounds, 0.44% hits;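 active means calcium response B-score plate-corrected fluorescence ratio at least 3 library SD, with starting fluorescence B-score inside 5 SD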
Target sequence (Q96LB2 whole entry, looked up): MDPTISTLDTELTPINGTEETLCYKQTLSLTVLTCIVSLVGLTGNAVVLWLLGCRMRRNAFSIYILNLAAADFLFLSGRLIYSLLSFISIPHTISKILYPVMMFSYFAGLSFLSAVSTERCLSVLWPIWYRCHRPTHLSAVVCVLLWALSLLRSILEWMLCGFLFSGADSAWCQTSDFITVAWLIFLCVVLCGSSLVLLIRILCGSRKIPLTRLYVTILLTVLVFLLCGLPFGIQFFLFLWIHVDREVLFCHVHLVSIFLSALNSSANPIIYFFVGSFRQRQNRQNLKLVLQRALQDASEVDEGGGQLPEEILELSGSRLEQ
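System – MrgX1-expressing HEK293 cells · Incubation – cells plated overnight, dye loaded 0.5 h 37 °C, 0.5 h room temperature · Technique – kinetic Fluo-4 NW fluorescence of intracellular calcium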
MrgX1 PAM: human MrgX1 positive allosteric modulation, primary screen; Q96LB2; MrgX1-HEK293, Fluo-4 calcium flux, FDSS; hits give high values; B-score at 10 µM; 310,000 compounds, 0.63% hits;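 active means plate-corrected calcium response at least 3 library SD above typical, normal starting fluorescence, not activating the receptor alone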;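 further: compound read alongside a low EC10 to EC30 dose of BAM8-22 agonist; peak minus trough fluorescence over baseline measured at the second addition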
MrgX1 antagonist: blocks BAM8-22 activation of human MrgX1 receptor; MRGX1-HEK293 calcium flux, Fluo-4, BAM8-22 antagonism; hits give low values; B-score at 10 µM; 310,000 compounds, 1.3% hits;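 active means calcium-response B-score plate-corrected more than 3 library SD below zero, starting fluorescence within 5 deviations, no agonist response on first addition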;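 further: peak minus trough fluorescence over baseline after final BAM8-22 challenge near maximal dose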
RGS4 pot: RGS4 potentiation or activation; HEK293 M3R/inducible RGS4, carbachol calcium flux Fluo4; hits give low values; B-score at 10 µM; AID 463111; 310,000 compounds, 0.92% hits;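 active means B-score of the integrated calcium signal more than 4 SD below the library mean, with starting fluorescence not abnormally high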;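 further: negative B-score means reduced calcium response which marks RGS4 activation or potentiation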
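Assay system: Inducible-RGS4 HEK293 cells carrying M3 receptor | Schedule: Compound preincubation 20 min at room temperature before agonist | Signal: Kinetic calcium fluorescence imaging with Fluo4-AM dye, 2 µM | Read-out basis: B score from integrated fluorescence ratio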
MrgX1 antag conf: confirmation of human MrgX1 receptor antagonists; remaining BAM8-22 calcium response % of control (hits give low values), % at 10 µM; MrgX1-HEK293, BAM8-22 calcium flux, Fluo-4; hits give low values; shares compounds with MrgX1 antagonist; 2,300 compounds, 19% hits;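 active means remaining agonist calcium response no higher than 100% minus 3 SD of agonist-only control wells, with starting fluorescence near control levels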;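 further: agonist BAM8-22 given at a near maximal EC90 to ECmax level; peak minus minimum fluorescence divided by baseline after agonist addition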
HEK293 Ca flux: MrgX1 antagonist counter-screen hit in parental HEK293 cells | shares compounds with MrgX1 antagonist | Fluo-4 calcium fluorescence, FDSS | 4,000 compounds, 2% hits | fluorescence ratio F(max-min)/F0 at 10 µM;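 active means duplicate-averaged calcium fluorescence ratio at least three times the standard deviation of buffer wells, a nonspecific response in parental cells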
HEK293 Ca counter: activity in parental HEK293 cells without MrgX1; AID 624114; fluorescence ratio F(max-min)/F0 at 10 µM; parental HEK293 calcium flux, Fluo-4 fluorescence ratio; hits give high values; 4,000 compounds, 0.4% hits; shares compounds with MrgX1 antagonist;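 active means calcium fluorescence ratio, averaged over duplicates, at least 3 SD of the buffer-well ratio, meaning a nonspecific response in receptor-free cells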;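 further: untransfected parental HEK293 lacking MrgX1 used as counterscreen for MrgX1 allosteric activators; fluorescence change taken during the second addition on a kinetic imager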
HEK293 Ca cntr2: counter-screen for MrgX1 activators: effect in parental HEK293 cells | shares compounds with MrgX1 antagonist | Fluo-4 calcium fluorescence (FDSS); hits give high values | fluorescence ratio F(max-min)/F0 at 10 µM | 4,000 compounds, 8.7% hits | AID 624115;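 active means calcium fluorescence ratio at least three times the spread of buffer wells, meaning a non-specific response in parental cells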
Active calls of the source: *; i = inactive; . = no result shown. Compounds with a hit are over-represented: about 3.5% of the library has one in this group of screens.

SMILES	RGS4 inh	MrgX1 agonist	MrgX1 PAM	MrgX1 antagonist	RGS4 pot	MrgX1 antag conf	HEK293 Ca flux	HEK293 Ca counter	HEK293 Ca cntr2
S=c1nc(-c2ccccc2Br)[nH][nH]1	i	i	i	-6.1*	i	i	i	i	i
S=C(NCc1ccc(Cl)cc1Cl)NC1CCCCC1	i	i	i	-4.6*	i	60%*	i	i	i
NS(=O)(=O)c1ccc(NC2=CC(c3ccc([N+](=O)[O-])cc3)N(c3ccc(S(N)(=O)=O)cc3)C2=O)cc1 (stereo not given)	i	i	i	i	i	.	.	.	.
Cc1ccc(NC(=O)Cc2ccc(-c3ccccc3)cc2)nc1	i	i	i	-8.1*	i	i	i	i	i
CCNC(=S)NNC(=O)c1cc(-c2ccc(OCC)cc2)nc2ccccc12	i	i	i	i	i	.	.	.	.
O=C(CCC1CCCCC1)NCc1ccccn1	i	i	i	i	i	.	.	.	.
COC(=O)c1ccccc1NC(=S)NC(=O)c1ccccc1	i	i	i	i	i	.	.	.	.
CC(C)c1ccccc1NCC(=O)N1CCN(Cc2ccccc2)CC1	i	i	i	i	i	.	.	.	.
Cc1ccc2ccccc2[n+]1CCCS(=O)(=O)[O-]	i	i	i	i	i	.	.	.	.
Cc1ccc(CNC(=O)c2cc3c(C)nc4ccccc4c3o2)cc1	i	i	i	i	i	.	.	.	.
CC1=Nc2ccccc2/C1=C/c1nc(-c2ccc(C)s2)oc1O	i	i	i	-6.1*	i	57%*	i	i	i
Cn1c(C(=O)N2CCc3ccccc3C2)cc2c(=O)n3ccccc3nc21	i	i	i	-5.8*	i	i	i	i	i
O=S(=O)(NC1Cc2ccccc2C1)c1ccccc1	i	i	i	i	i	.	.	.	.
Cc1ccc(NC(=O)NNC(=O)C2CCN(Cc3ccc(F)cc3Cl)CC2)cc1	i	i	i	i	i	.	.	.	.
O=C(/C=C/c1ccc(Cl)cc1)N1CCN(Cc2ccccc2)CC1	i	i	i	i	i	.	.	.	.
O=C(O)CCCN1C(=O)/C(=C/c2ccncc2)SC1=S	i	i	i	i	i	.	.	.	.
CN(C(=O)c1ccc(N2CCCCC2)c([N+](=O)[O-])c1)C1(C)CCS(=O)(=O)C1 (stereo not given)	i	i	i	i	i	.	.	.	.
COc1ccc(CNC(=O)C2CCCN2S(=O)(=O)c2ccc(Cl)cc2)cc1 (stereo not given)	i	i	i	-5.5*	i	84%*	i	i	i
CC1CCC(NC(=O)C2CC(=O)N(c3ccc4c(c3)OCCO4)C2)CC1 (stereo not given)	i	i	i	i	i	.	.	.	.
CN1CCN(c2ccc(-c3ccnn3C(=O)Nc3ccccc3)cc2)CC1	i	i	i	-10*	i	i	i	i	i
FC(F)Oc1ccc(NC(=S)NCc2cccnc2)cc1	i	i	i	-6.2*	i	83%*	i	i	i
O=C(C1CCN(S(=O)(=O)c2cccs2)CC1)N1CCc2ccccc2C1	i	i	i	i	i	.	.	.	.
O=C(NCc1nnc(SCC(=O)N2CCOCC2)o1)c1ccccc1F	i	i	i	i	i	.	.	.	.
CN(C)c1ccc(C2N(c3ccc(Cl)cc3)C(=O)C3CCCN32)cc1 (stereo not given)	i	i	i	-6*	i	i	i	i	i
CCN1CCN(CCNC(=O)c2ccc(/C=C3\Sc4ccccc4N(Cc4ccccc4F)C3=O)cc2)CC1	i	i	i	-13*	-7*	i	i	i	i
SMILES	RGS4 inh	MrgX1 agonist	MrgX1 PAM	MrgX1 antagonist	RGS4 pot	MrgX1 antag conf	HEK293 Ca flux	HEK293 Ca counter	HEK293 Ca cntr2
CC(=Nc1ccccc1C)C1=C(O)CSC1=O	i	i	i	-5.4*	i	i	i	i	i
COc1ccc(CNC(=O)COc2cc3c(c4oc(=O)cc(C)c24)CCC(C)(C)O3)cc1OC	i	i	i	-4.7*	i	i	i	i	i
O=C(Nc1ccc2nn(-c3ccccc3)nc2c1)c1cccnc1	i	i	i	-5.7*	i	84%*	i	i	i
CN(C)c1ccc(C(c2ccc(N(C)C)cc2)c2ccc([N+](=O)[O-])cc2)cc1	i	i	i	i	i	.	.	.	.
Cc1cc(=O)n2c3ccccc3n(CC(O)CN3CCCC3)c2c1C#N (stereo not given)	i	i	i	-5.3*	i	i	i	i	i
N#CCCN(C(=O)COC(=O)C1CCN(S(=O)(=O)c2cccs2)CC1)c1ccccc1	i	i	i	i	i	.	.	.	.
COc1ccc(-c2nnn(CC(=O)c3ccccc3)n2)cc1OC	i	i	i	-4.7*	i	i	i	i	i
CC(OC(=O)CCN=C1NS(=O)(=O)c2ccccc21)C(=O)N(C)c1ccccc1 (stereo not given)	i	i	i	-11*	i	i	i	i	i
CC(=O)c1cccc(NC(=O)Oc2ccccc2)c1	i	i	i	-7.8*	i	i	i	i	i
COc1ccc(Cl)cc1C(=O)NNC(=O)COC(=O)CC(NC(C)=O)c1ccccc1 (stereo not given)	i	i	i	i	i	.	.	.	.
CC(OC(=O)c1cc2sccc2n1C)C(=O)NCc1ccco1 (stereo not given)	i	i	i	i	i	.	.	.	.
Cc1cccc(NC(=O)CNC(=O)CN2C(=O)NC3(CCCCC3C)C2=O)c1C (stereo not given)	i	i	i	i	i	.	.	.	.

Bioassay records: PubChem, Johns Hopkins Ion Channel Center
